According to ChEMBL document CHEMBL1126744, “Synthesis and structure-activity relationships of phenyl-substituted benzylamine antimycotics: a novel benzylbenzylamine antifungal agent for systemic treatment” (1993):
Converted amounts (≈) assume the structure as drawn.

Experiments:
[1] = tested on: Candida albicans; test: In vitro antifungal activity against Candida albicans delta124 expressed as MIC (mg/L); format: functional
How it was run: (§1)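 Tube broth dilution in malt extract broth (pH 4.8). Blastospores came from yeast nitrogen base cultures shaken at 37 °C for about 30 h. Compounds in DMSO were serially diluted in the broth. After 48 h at 30 °C, MIC was taken as the lowest concentration without macroscopically detectable growth.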

[2] = tested on: Candida albicans; test: In vitro antifungal activity against Candida albicans delta9 expressed as MIC (mg/L); format: functional; how it was run: as §1
[3] = tested on: Aspergillus fumigatus; test: In vitro antifungal activity against Aspergillus fumigatus expressed as MIC (mg/L); format: functional
How it was run: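 Broth dilution in glass tubes with Sabouraud's dextrose broth (pH 6.5). Inoculum was filamentous growth scraped from Kimmig agar cultures (30 °C, 21 days). Compounds were dissolved in DMSO and serially diluted in medium. Tubes were incubated 72 h at 30 °C. MIC is the lowest concentration with no macroscopically visible growth.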

[4] = tested on: Trichophyton benhamiae; test: In vitro antifungal activity against Trichophyton mentagrophytes expressed as MIC (mg/L); format: functional, Arthroderma benhamiae
How it was run: (§2)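 Fungi were grown on Kimmig agar (30 °C, 21 days) and harvested with a spatula. They were tested in glass tubes of Sabouraud's dextrose broth (pH 6.5) containing DMSO-dissolved compound serially diluted in medium. After 7 days at 30 °C, MIC was read as the lowest concentration with no macroscopically visible growth.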

[5] = tested on: Candida parapsilosis; test: In vitro antifungal activity against Candida parapsilosis delta39 expressed as MIC (mg/L); format: functional; details: Lodderomyces parapsilosis; how it was run: as §1
[6] = tested on: Microsporum canis; test: In vitro antifungal activity against Microsporum canis expressed as MIC (mg/L); format: functional; how it was run: as §2
[7] = tested on: Sporothrix schenckii; test: In vitro antifungal activity against Sporothrix schenck ii expressed as MIC (mg/L); format: functional; how it was run: as §2
[8] = tested on: Cavia porcellus; test: In vivo inhibition in guinea pig trichophytosis model; format: functional
[9] = tested on: Cavia porcellus; test: Percent mycological cure in guinea pig skin candidosis model (topical treatment twice daily for 5 days starting 3 days after inoculation) using 2% solution (ED50=1.32%); format: functional
[10] = tested on: Cavia porcellus; test: Percent mycological cure at a dose of 8 mg/kg per day in guinea pig trichophytosis model (treatment once daily for 9 days starting on the day of inoculation); format: functional

SMILES	MIC [1]	MIC [2]	MIC [3]	MIC [4]	MIC [5]	MIC [6]	MIC [7]	ED50 [8]	Cure [9]	Cure [10]
CN(Cc1ccc(/C=C/c2ccccc2)cc1)Cc1cccc2ccccc12	> 200 µg/mL	> 200 µg/mL	> 200 µg/mL	0.1 µg/mL (≈ 0.275 µM)	> 200 µg/mL	0.01 µg/mL (≈ 0.0275 µM)	> 200 µg/mL	–	–	–
CN(Cc1ccc(Oc2ccccc2)cc1)Cc1cccc2ccccc12	> 200 µg/mL	> 200 µg/mL	> 200 µg/mL	0.4 µg/mL (≈ 1.13 µM)	> 200 µg/mL	0.8 µg/mL (≈ 2.26 µM)	> 200 µg/mL	–	–	–
CN(Cc1ccc(C(C)(C)C)cc1)Cc1cccc2ccccc12 [BUTENAFINE]	25 µg/mL (≈ 78.7 µM)	12.5 µg/mL (≈ 39.4 µM)	0.4 µg/mL (≈ 1.26 µM)	0.006 µg/mL (≈ 0.0189 µM)	0.8 µg/mL (≈ 2.52 µM)	0.01 µg/mL (≈ 0.0315 µM)	0.2 µg/mL (≈ 0.63 µM)	–	–	–
CN(Cc1ccc(-c2ccccc2)cc1)Cc1cccc2ccccc12	> 200 µg/mL	> 200 µg/mL	> 200 µg/mL	10 µg/mL (≈ 29.6 µM)	> 200 µg/mL	> 200 µg/mL	> 200 µg/mL	–	–	–
CC(=O)N1CCN(c2ccc(OCC3COC(Cn4ccnc4)(c4ccc(Cl)cc4Cl)O3)cc2)CC1 (configuration not stated) [KETOCONAZOLE]	–	–	–	–	–	–	–	50.8 mg/kg/day	–	–
CN(C/C=C/C#CC(C)(C)C)Cc1cccc2ccccc12 [TERBINAFINE]	25 µg/mL (≈ 85.8 µM)	6.25 µg/mL (≈ 21.4 µM)	0.8 µg/mL (≈ 2.75 µM)	0.003 µg/mL (≈ 0.0103 µM)	0.8 µg/mL (≈ 2.75 µM)	0.006 µg/mL (≈ 0.0206 µM)	0.4 µg/mL (≈ 1.37 µM)	–	–	–
CN(Cc1ccc(C(=O)c2ccccc2)cc1)Cc1cccc2ccccc12	> 200 µg/mL	> 200 µg/mL	> 200 µg/mL	0.05 µg/mL (≈ 0.137 µM)	50 µg/mL (≈ 137 µM)	0.1 µg/mL (≈ 0.274 µM)	> 200 µg/mL	–	–	–
CN(Cc1ccc(C(C)(C)c2ccccc2)cc1)Cc1cccc2ccccc12	1.56 µg/mL (≈ 4.11 µM)	0.8 µg/mL (≈ 2.11 µM)	0.1 µg/mL (≈ 0.263 µM)	0.006 µg/mL (≈ 0.0158 µM)	0.1 µg/mL (≈ 0.263 µM)	0.003 µg/mL (≈ 0.0079 µM)	0.2 µg/mL (≈ 0.527 µM)	4.6 mg/kg/day	90%	100%
COC1=CC(=O)C[C@@H](C)[C@]12Oc1c(Cl)c(OC)cc(OC)c1C2=O [GRISEOFULVIN]	–	–	–	–	–	–	–	40.7 mg/kg/day	–	–
Cc1ccc(C(C)(C)c2ccc(CN(C)Cc3cccc4ccccc34)cc2)cc1	6.25 µg/mL (≈ 15.9 µM)	6.25 µg/mL (≈ 15.9 µM)	12.5 µg/mL (≈ 31.8 µM)	0.1 µg/mL (≈ 0.254 µM)	0.1 µg/mL (≈ 0.254 µM)	0.1 µg/mL (≈ 0.254 µM)	0.4 µg/mL (≈ 1.02 µM)	–	–	–
CCN(c1ccccc1)c1ccc(CN(C)Cc2cccc3ccccc23)cc1	> 200 µg/mL	> 200 µg/mL	> 200 µg/mL	0.006 µg/mL (≈ 0.0158 µM)	3.13 µg/mL (≈ 8.23 µM)	0.006 µg/mL (≈ 0.0158 µM)	3.13 µg/mL (≈ 8.23 µM)	–	–	–
CN(Cc1ccc(C2(c3ccccc3)CC2)cc1)Cc1cccc2ccccc12	3.13 µg/mL (≈ 8.29 µM)	1.56 µg/mL (≈ 4.13 µM)	1.56 µg/mL (≈ 4.13 µM)	0.006 µg/mL (≈ 0.0159 µM)	0.1 µg/mL (≈ 0.265 µM)	0.003 µg/mL (≈ 0.00795 µM)	0.1 µg/mL (≈ 0.265 µM)	–	–	–
C=C(c1ccccc1)c1ccc(CN(C)Cc2cccc3ccccc23)cc1	> 200 µg/mL	> 200 µg/mL	> 200 µg/mL	0.01 µg/mL (≈ 0.0275 µM)	0.8 µg/mL (≈ 2.2 µM)	0.01 µg/mL (≈ 0.0275 µM)	1.56 µg/mL (≈ 4.29 µM)	–	–	–
CN(Cc1ccc(C(C)(C)c2ccccc2)cc1)Cc1cccc2c(Cl)csc12	1.56 µg/mL (≈ 3.71 µM)	1.56 µg/mL (≈ 3.71 µM)	0.2 µg/mL (≈ 0.476 µM)	0.02 µg/mL (≈ 0.0476 µM)	0.1 µg/mL (≈ 0.238 µM)	0.02 µg/mL (≈ 0.0476 µM)	0.8 µg/mL (≈ 1.9 µM)	–	–	–
CN(Cc1ccc(Nc2ccccc2)cc1)Cc1cccc2ccccc12	> 200 µg/mL	> 200 µg/mL	> 200 µg/mL	> 100 µg/mL	> 200 µg/mL	> 100 µg/mL	> 200 µg/mL	–	–	–
CN(Cc1ccc(C(C)(C)c2ccccc2)cc1)Cc1cccc2ccsc12	0.8 µg/mL (≈ 2.07 µM)	0.4 µg/mL (≈ 1.04 µM)	0.1 µg/mL (≈ 0.259 µM)	0.003 µg/mL (≈ 0.00778 µM)	0.05 µg/mL (≈ 0.13 µM)	0.003 µg/mL (≈ 0.00778 µM)	0.2 µg/mL (≈ 0.519 µM)	–	–	–
CC(=O)N(c1ccccc1)c1ccc(CN(C)Cc2cccc3ccccc23)cc1	> 200 µg/mL	> 200 µg/mL	> 200 µg/mL	0.8 µg/mL (≈ 2.03 µM)	> 200 µg/mL	3.13 µg/mL (≈ 7.93 µM)	> 200 µg/mL	–	–	–
CN(Cc1ccc(Cc2ccccc2)cc1)Cc1cccc2ccccc12	> 100 µg/mL	50 µg/mL (≈ 142 µM)	> 100 µg/mL	0.05 µg/mL (≈ 0.142 µM)	6.25 µg/mL (≈ 17.8 µM)	0.05 µg/mL (≈ 0.142 µM)	1.56 µg/mL (≈ 4.44 µM)	–	–	–
